Test results from ChEMBL document CHEMBL4257441, “Protection effect of intracellular melanin from Lachnum YM156 and Haikunshenxi capsule combination on adenine-induced chronic renal failure in mice” (Medchemcomm, 2017).
Calls of active or inactive are those of the source. The calls are words filed in the database; no cut-off is given here.

Legend:
[1] = test system: Mus musculus; experiment: Protective effect against adenine-induced chronic renal failure in ig dosed Kunming mouse assessed as decrease in serum creatinine levels administered as qd for 4 successive weeks with haikunshenxi capsule by picric acid colorimetric method; format: functional, organism-based
Outline: (§1)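 Adenine-fed CRF model in male Kunming mice (20 ± 5 g) housed at 18–20 °C on a 12 h light/dark cycle. Oral dosing at 100 or 200 mg kg–1, with or without Haikunshenxi capsule; ten mice per group. Serum creatinine, BUN, total protein and albumin measured, each group compared with the model group.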

[2] = test system: Mus musculus; experiment: Protective effect against adenine-induced chronic renal failure in Kunming mouse assessed as nephridial GSH-PX levels at 200 mg/kg, ig qd administered for 4 successive weeks with haikunshenxi capsule by colorimetric method (reference value: 688.45 +/- 12.67 U/L); format: functional
[3] = test system: Mus musculus; experiment: Protective effect against adenine-induced chronic renal failure in Kunming mouse assessed as nephridial SOD levels at 100 mg/kg, ig qd administered for 4 successive weeks by hydroxylamine method (reference value: 30.45 +/- 1.12 U/mg); format: functional
[4] = test system: Mus musculus; experiment: Protective effect against adenine-induced chronic renal failure in ig dosed Kunming mouse assessed as increase in nephridial GSH-PX levels administered as qd for 4 successive weeks by colorimetric method; format: functional, organism-based
Outline: (§2)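 Male Kunming mice (20 ± 5 g) given dietary adenine to induce CRF, then dosed orally at 100 or 200 mg kg–1, with or without Haikunshenxi capsule; n = 10 per group. Kidney homogenate assayed for SOD and CAT (U mg–1 protein), GSH-Px (U L–1), GSH (mg g–1 protein) and MDA (nmol mL–1).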

[5] = test system: Mus musculus; experiment: Protective effect against adenine-induced chronic renal failure in Kunming mouse assessed as appearance of complete kidney tubules at 100 mg/kg, ig qd administered for 4 successive weeks by haematoxylin and eosin dye-based optical microscopic method; format: functional, organism-based
Outline: (§3)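 Kidneys were taken from male Kunming mice given an adenine diet plus oral melanin (100 or 200 mg kg–1), with or without Haikunshenxi capsule, ten per group. Histological sections were examined at 400× for glomeruli, tubules, adenine crystals, tubular atrophy and interstitial fibrosis.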

[6] = test system: Mus musculus; experiment: Protective effect against adenine-induced chronic renal failure in Kunming mouse assessed as nephridial CAT levels at 200 mg/kg, ig qd administered for 4 successive weeks with haikunshenxi capsule by visible spectrometry method (reference value: 44.13 +/- 1.25 U/mg); format: functional
[7] = test system: Mus musculus; experiment: Protective effect against adenine-induced chronic renal failure in Kunming mouse assessed as nephridial TNF-alpha levels at 100 mg/kg, ig qd administered for 4 successive weeks (reference value: 250.15 +/- 8.10 pg/ml); format: functional
[8] = test system: Mus musculus; experiment: Protective effect against adenine-induced chronic renal failure in ig dosed Kunming mouse assessed as decrease in nephridial MDA levels administered as qd for 4 successive weeks by thiobarbituric acid method; format: functional, organism-based; outline: as §2
[9] = test system: Mus musculus; experiment: Protective effect against adenine-induced chronic renal failure in ig dosed Kunming mouse assessed as decrease in nephridial MDA levels administered as qd for 4 successive weeks with haikunshenxi capsule by thiobarbituric acid method; format: functional, organism-based; outline: as §2
[10] = test system: Mus musculus; experiment: Protective effect against adenine-induced chronic renal failure in ig dosed Kunming mouse assessed as decrease in nephridial IL-1beta levels administered as qd for 4 successive weeks with haikunshenxi capsule; format: functional, organism-based
Outline: (§4)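 CRF model made by chronic dietary adenine in male Kunming mice (20 ± 5 g); oral dosing at 100 or 200 mg kg–1, alone or with Haikunshenxi capsule; ten mice per group. Kidney tissue TNF-α, IL-1β and IL-6 measured as pg per mg protein, and iNOS activity as U mg–1 protein.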

[11] = test system: Mus musculus; experiment: Protective effect against adenine-induced chronic renal failure in Kunming mouse assessed as nephridial IL-1beta levels at 100 mg/kg, ig qd administered for 4 successive weeks with haikunshenxi capsule (reference value: 18.34 +/- 0.25 pg/ml); format: functional
[12] = test system: Mus musculus; experiment: Protective effect against adenine-induced chronic renal failure in Kunming mouse assessed as weight growth rate at 200 mg/kg, ig qd administered for 4 successive weeks with haikunshenxi capsule measured 24 hrs post last dose (reference value: 32.42 +/- 1.43%); format: functional
Outline: (§5)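 Male Kunming mice (20 ± 5 g) kept on a 12 h light/dark cycle at 18–20 °C on a standard diet. CRF induced by chronic dietary adenine. Test material given orally at 100 or 200 mg kg–1, alone or with Haikunshenxi capsule, alongside normal, model and capsule-only groups; ten mice per group. Weight growth rate recorded in %, kidney index in mg g–1.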

[13] = test system: Mus musculus; experiment: Protective effect against adenine-induced chronic renal failure in Kunming mouse assessed as weight growth rate at 100 mg/kg, ig qd administered for 4 successive weeks with haikunshenxi capsule measured 24 hrs post last dose (reference value: 32.42 +/- 1.43%); format: functional; outline: as §5
[14] = test system: Mus musculus; experiment: Protective effect against adenine-induced chronic renal failure in ig dosed Kunming mouse assessed as increase in albumin levels in serum administered as qd for 4 successive weeks by bromocresol green colorimetric method; format: functional, organism-based; outline: as §1
[15] = test system: Mus musculus; experiment: Protective effect against adenine-induced chronic renal failure in Kunming mouse assessed as nephridial iNOS levels at 100 mg/kg, ig qd administered for 4 successive weeks with haikunshenxi capsule (reference value: 1.98 +/- 0.12 U/mg); format: functional
[16] = test system: Mus musculus; experiment: Protective effect against adenine-induced chronic renal failure in Kunming mouse assessed as nephridial GSH-PX levels at 200 mg/kg, ig qd administered for 4 successive weeks by colorimetric method (reference value: 688.45 +/- 12.67 U/L); format: functional
[17] = test system: Mus musculus; experiment: Protective effect against adenine-induced chronic renal failure in Kunming mouse assessed as nephridial IL-6 levels at 200 mg/kg, ig qd administered for 4 successive weeks (reference value: 20.85 +/- 0.11 pg/ml); format: functional
[18] = test system: Mus musculus; experiment: Protective effect against adenine-induced chronic renal failure in Kunming mouse assessed as nephridial GSH-PX levels at 100 mg/kg, ig qd administered for 4 successive weeks by colorimetric method (reference value: 688.45 +/- 12.67 U/L); format: functional
[19] = test system: Mus musculus; experiment: Protective effect against adenine-induced chronic renal failure in Kunming mouse assessed as reduction in interstitial fibrosis at 200 mg/kg, ig qd administered for 4 successive weeks with haikunshenxi capsule by haematoxylin and eosin dye-based optical microscopic method; format: functional, organism-based; outline: as §3
[20] = test system: Mus musculus; experiment: Protective effect against adenine-induced chronic renal failure in Kunming mouse assessed as nephridial iNOS levels at 200 mg/kg, ig qd administered for 4 successive weeks with haikunshenxi capsule (reference value: 1.98 +/- 0.12 U/mg); format: functional
[21] = test system: Mus musculus; experiment: Protective effect against adenine-induced chronic renal failure in Kunming mouse assessed as nephridial IL-6 levels at 200 mg/kg, ig qd administered for 4 successive weeks with haikunshenxi capsule (reference value: 20.85 +/- 0.11 pg/ml); format: functional
[22] = test system: Mus musculus; experiment: Protective effect against adenine-induced chronic renal failure in Kunming mouse assessed as nephridial SOD levels at 100 mg/kg, ig qd administered for 4 successive weeks with haikunshenxi capsule by hydroxylamine method (reference value: 30.45 +/- 1.12 U/mg); format: functional
[23] = test system: Mus musculus; experiment: Protective effect against adenine-induced chronic renal failure in ig dosed Kunming mouse assessed as decrease in nephridial IL-1beta levels administered as qd for 4 successive weeks; format: functional, organism-based; outline: as §4

## Cc1c(=O)c(=O)c2c3c[nH]c4c(C)c(=O)c(=O)c(c5c[nH]c1c52)c43
[1]
  Activity: Dose-dependent effect
[2]
  Activity: 878.91 U/L
[3]
  Activity: 32.32 U/mg
[4]
  Activity: Dose-dependent effect
[5]
  Activity: Active
[6]
  Activity: 76.47 U/mg
[7]
  Activity: 218.12 pg/mL
[8]
  Activity: Dose-dependent effect
[9]
  Activity: Dose-dependent effect
[10]
  Activity: Dose-dependent effect
[11]
  Activity: 14.51 pg/mL
[12]
  Activity: 56.64%
[13]
  Activity: 54.34%
[14]
  Activity: Dose-dependent effect
[15]
  Activity: 0.79 U/mg
[16]
  Activity: 790.43 U/L
[17]
  Activity: 14.16 pg/mL
[18]
  Activity: 743.09 U/L
[19]
  Activity: Active
[20]
  Activity: 0.68 U/mg
[21]
  Activity: 10.74 pg/mL
[22]
  Activity: 46.52 U/mg
[23]
  Activity: Dose-dependent effect
